Measured values as given in ChEMBL document CHEMBL1142588, “Communesins G and H, new alkaloids from the psychrotolerant fungus Penicillium rivulum” (J Nat Prod, 2005).
Active and inactive are the calls of the source. The calls are words filed in the database; no cut-off is given here.

Key:
[1] = Cytotoxicity against african green monkey BS-C-1 cells; assay type: cell-based; settings: chlorocebus aethiops, bsc-1
Summary of the method: (§1)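 BSC-1 African green monkey kidney cells infected with Herpes simplex type 1 virus (ATCC VR 733); scored for inhibition of virus and for alteration of the host cells.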

Escherichia coli = experiment: Antibacterial activity against Escherichia coli assessed as inhibition zone at 1 mg/mL by paper disk assay; assay type: functional, organism-based
Summary of the method: (§2)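 Paper disk diffusion; 30 μL of a 1 mg/mL compound solution applied per disk; read-out as zone of inhibition. Panel run in parallel: bacteria E. coli, B. subtilis, P. aeruginosa; fungi C. albicans, T. mentagrophytes, A. resinae.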

Bacillus subtilis = experiment: Antibacterial activity against Bacillus subtilis assessed as inhibition zone at 1 mg/mL by paper disk assay; assay type: functional, organism-based; summary of the method: as §2
Pseudomonas aeruginosa = experiment: Antibacterial activity against Pseudomonas aeruginosa assessed as inhibition zone at 1 mg/mL by paper disk assay; assay type: functional, organism-based; summary of the method: as §2
Candida albicans = experiment: Antifungal activity against Candida albicans assessed as inhibition zone at 1 mg/mL by paper disk assay; assay type: functional, organism-based; summary of the method: as §2
[2] = tested on: Trichophyton mentagrophytes; experiment: Antifungal activity against Trichophyton mentagrophytes assessed as inhibition zone at 1 mg/mL by paper disk assay; assay type: functional, organism-based; summary of the method: as §2
Amorphotheca resinae = experiment: Antifungal activity against Amorphotheca resinae assessed as inhibition zone at 1 mg/mL by paper disk assay; assay type: functional, organism-based; summary of the method: as §2
Human alphaherpesvirus 1 = experiment: Antiviral activity against herpes simplex virus type 1 ATCC VR 733 infected in african green monkey BS-C-1 cells; assay type: functional, organism-based; summary of the method: as §1
Poliovirus 1 = experiment: Antiviral activity against Poliovirus type 1 infected in african green monkey BS-C-1 cells; assay type: functional, organism-based
Summary of the method: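 Poliovirus type 1 (Pfizer vaccine strain) infecting African green monkey kidney BSC-1 cells; scored for inhibition of the virus and for alteration of the host cells.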

P388 = experiment: Cytotoxicity against mouse P388 cells; assay type: functional; settings: read-out: ID50 (the source's name)

SMILES | Activity [1] | Activity (Escherichia coli) | Activity (Bacillus subtilis) | Activity (Pseudomonas aeruginosa) | Activity (Candida albicans) | Activity [2] | Activity (Amorphotheca resinae) | Activity (Human alphaherpesvirus 1) | Activity (Poliovirus 1) | IC50 (P388) [µg/mL]
CCC(=O)N1CC[C@]23c4ccccc4N[C@H]4N(C)c5cccc6c5[C@]42CCN([C@H]6[C@@H]2OC2(C)C)[C@H]13 [COMMUNESIN G] | Non-toxic | inactive | inactive | inactive | inactive | inactive | inactive | inactive | inactive | > 12.5
CCCC(=O)N1CC[C@]23c4ccccc4N[C@H]4N(C)c5cccc6c5[C@]42CCN([C@H]6[C@@H]2OC2(C)C)[C@H]13 [COMMUNESIN H] | Non-toxic | inactive | inactive | inactive | inactive | inactive | inactive | inactive | inactive | > 12.5
